Results from ChEMBL document CHEMBL2346655, “Synthesis and in vitro biological evaluation of 2,6,9-trisubstituted purines targeting multiple cyclin-dependent kinases” (Eur J Med Chem, 2013).
Activity calls are given as the source filed them. No cut-off for these calls is given here.

Experiments:
HCT-116 [1] = assay: Cell cycle arrest in human HCT116 cells assessed as accumulation at S phase at 5 uM after 24 hrs by propidium iodide staining-based flow cytometric analysis (reference value: 31.6%); format: functional
Method in brief: (§1)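 Sub-confluent cells treated at several concentrations for 24 h, then pulsed with 10 μM BrdU for 30 min at 37 °C before harvest. Cells were PBS-washed, fixed in 70% ethanol, denatured in 2 M HCl and neutralized. Stained with fluorescein anti-BrdU and propidium iodide; DNA content read by flow cytometry with 488 nm excitation.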

[2] = molecular target: T1, CDK9/cyclin T1 (Homo sapiens) (UniProt O60563+P50750); assay: Inhibition of CDK9/CyclinT1-mediated phosphorylation of RNA polymerase 2 at Ser2 in human K562 cells up to 25 uM after 24 hrs by immunoblotting analysis; format: cell-based
Method in brief: (§2)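 Immunoblot: cells lysed by harvesting in Laemmli sample buffer, proteins run on SDS-PAGE, electroblotted to nitrocellulose, blocked, primary antibodies overnight, peroxidase-conjugated secondaries, ECL detection by CCD camera. Antibodies included anti-phospho RNA polymerase II (S2), anti-RNA polymerase II (ARNA-3), anti-p53 (DO-1), anti-p21waf1 (118), anti-PCNA.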

[3] = molecular target: T1, CDK9/cyclin T1 (Homo sapiens); assay: Inhibition of CDK9/CyclinT1 in human ARN8 cells assessed as increase in p53-dependent transcriptional activity at 2 uM after 24 hrs by beta-galactosidase reporter gene assay; format: cell-based
Method in brief: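 Arn-8 human melanoma cells stably carrying p53-responsive pRGCΔfoslacZ reporter; 24 h compound exposure, then permeabilized with 0.3% Triton X-100 for 15 min. 4-Methylumbelliferon-β-D-galactopyranoside added (80 μM final); fluorescence read at 355/460 nm (ex/em) after 1 h as β-galactosidase activity.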

HCT-116 [4] = assay: Cell cycle arrest in human HCT116 cells assessed as accumulation at S phase after 24 hrs by BrdU incorporation assay; format: functional, cell-based
Method in brief: (§3)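 Sub-confluent cells were exposed to compound for 24 h, then pulse-labeled with 10 μM BrdU for 30 min at 37 °C. After ethanol (70%) fixation and 2 M HCl denaturation, cells were stained with fluorescein anti-BrdU antibody plus propidium iodide. The BrdU-positive S-phase fraction was quantified by flow cytometry (488 nm laser).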

[5] = molecular target: T1, CDK9/cyclin T1 (Homo sapiens); assay: Inhibition of CDK9/CyclinT1-mediated phosphorylation of RNA polymerase 2 at Ser5 in human K562 cells up to 25 uM after 24 hrs by immunoblotting analysis; format: cell-based; method in brief: as §2
HCT-116 [6] = assay: Induction of apoptosis in human HCT116 cells assessed as change in PUMA level up to 5 uM after 24 hrs by immunoblotting analysis; format: functional, cell-based
Method in brief: (§4)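 Cells were treated for 24 h, harvested directly into Laemmli sample buffer, and run on SDS-PAGE. Proteins were blotted to nitrocellulose, blocked, probed overnight with primary antibodies, then with peroxidase-linked secondaries. Bands were detected by ECL with a CCD camera. PCNA and tubulin served as loading references.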

K562 [7] = assay: Induction of apoptosis in human K562 cells assessed as change in PUMA level up to 5 uM after 24 hrs by immunoblotting analysis; format: functional, cell-based; method in brief: as §4
[8] = molecular target: T1, CDK9/cyclin T1 (Homo sapiens); assay: Inhibition of CDK9/CyclinT1-mediated phosphorylation of RNA polymerase 2 at Ser2 in human HCT116 cells up to 25 uM after 24 hrs by immunoblotting analysis; format: cell-based; details: HCT-116; method in brief: as §2
HCT-116 [9] = assay: Cell cycle arrest in human HCT116 cells assessed as accumulation at S phase at 1 uM after 24 hrs by propidium iodide staining-based flow cytometric analysis (reference value: 31.6%); format: functional; method in brief: as §1
HCT-116 [10] = assay: Induction of apoptosis in human HCT116 cells assessed as change in BCL2 level up to 5 uM after 24 hrs by immunoblotting analysis; format: functional, cell-based; method in brief: as §4
[11] = molecular target: T2, Cyclin-dependent kinase 7/ cyclin H (Homo sapiens) (UniProt P51946+P50613); assay: Inhibition of CDK7/CyclinH/MAT1-mediated phosphorylation of RNA polymerase 2 at Ser2 in human K562 cells up to 25 uM after 24 hrs by immunoblotting analysis; format: cell-based
Method in brief: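 Treated cells were lysed in Laemmli buffer and separated by SDS-PAGE, then transferred to nitrocellulose. Blots were probed overnight with phospho-RNA polymerase II (S2) and total RNA polymerase II (clone ARNA-3) antibodies, followed by peroxidase secondaries. Signal was developed by ECL on a CCD camera.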

[12] = molecular target: T2, Cyclin-dependent kinase 7/ cyclin H (Homo sapiens); assay: Inhibition of CDK7/CyclinH/MAT1-mediated phosphorylation of RNA polymerase 2 at Ser5 in human K562 cells up to 25 uM after 24 hrs by immunoblotting analysis; format: cell-based
K562 [13] = assay: Cell cycle arrest in human K562 cells assessed as accumulation at S phase after 24 hrs by BrdU incorporation assay; format: functional, cell-based; method in brief: as §3
[14] = molecular target: T2, Cyclin-dependent kinase 7/ cyclin H (Homo sapiens); assay: Inhibition of CDK7/CyclinH/MAT1-mediated phosphorylation of RNA polymerase 2 at Ser5 in human HCT116 cells up to 25 uM after 24 hrs by immunoblotting analysis; format: cell-based; details: HCT-116
K562 [15] = assay: Cell cycle arrest in human K562 cells assessed as accumulation at subG1 phase at 1 uM after 24 hrs by propidium iodide staining-based flow cytometric analysis (reference value: 2.4%); format: functional; method in brief: as §1
HCT-116 [16] = assay: Cytotoxicity against human HCT116 cells assessed as reduction in number of viable cells after 72 hrs by fluorescence assay; format: functional, cell-based; details: HCT-116, 72 h
Method in brief: (§5)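 Three-fold compound dilutions tested in triplicate on cultured cells for 72 h. Viable cells detected by adding Calcein AM and reading fluorescence at 485/538 nm (ex/em).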

HCT-116 [17] = assay: Cell cycle arrest in human HCT116 cells assessed as accumulation at G2/M phase at 1 uM after 24 hrs by propidium iodide staining-based flow cytometric analysis (reference value: 19.6%); format: functional; method in brief: as §1
HOS = assay: Ratio of roscovitine IC50 to compound IC50 for human HOS cells; format: functional
Method in brief: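 Cytotoxicity IC50s underlying the ratio: cells treated in triplicate with three-fold compound dilutions for 72 h, then Calcein AM added and live-cell fluorescence read at 485/538 nm (ex/em).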

K562 [18] = assay: Cell cycle arrest in human K562 cells assessed as accumulation at subG1 phase at 0.2 uM after 24 hrs by propidium iodide staining-based flow cytometric analysis (reference value: 2.4%); format: functional; method in brief: as §1
K562 [19] = assay: Induction of apoptosis in human K562 cells assessed as PARP cleavage up to 5 uM after 24 hrs by immunoblotting analysis; format: functional, cell-based; method in brief: as §4
HCT-116 [20] = assay: Induction of apoptosis in human HCT116 cells assessed as decrease in MCL1 level after 24 hrs by immunoblotting analysis; format: functional, cell-based; method in brief: as §4
K562 [21] = assay: Cell cycle arrest in human K562 cells assessed as accumulation at G2/M phase at 1 uM after 24 hrs by propidium iodide staining-based flow cytometric analysis (reference value: 13.8%); format: functional; method in brief: as §1
HCT-116 [22] = assay: Induction of apoptosis in human HCT116 cells assessed as caspase-3 activation up to 5 uM after 24 hrs by immunoblotting analysis; format: functional, cell-based; method in brief: as §4
HCT-116 [23] = assay: Cell cycle arrest in human HCT116 cells assessed as accumulation at subG1 phase at 5 uM after 24 hrs by propidium iodide staining-based flow cytometric analysis (reference value: 1.4%); format: functional; method in brief: as §1
G-361 = assay: Cytotoxicity against human G361 cells assessed as reduction in number of viable cells after 72 hrs by fluorescence assay; format: functional, cell-based; details: G-361, 72 h; method in brief: as §5
K562 [24] = assay: Cytotoxicity against human K562 cells assessed as reduction in number of viable cells after 72 hrs by fluorescence assay; format: functional, cell-based; details: K562, 72 h; method in brief: as §5

inhibition [2]: Active
inhibition [3]: Active
inhibition [5]: Active
inhibition [8]: Active
inhibition [11]: Active
inhibition [12]: Active
inhibition [14]: Active
Structure (SMILES): CC[C@@H](Nc1nc(NCc2cc(Cl)ccc2O)c2ncn(C(C)C)c2n1)C(C)O (mixture of isomers)
Activity (HCT-116 [1]): 33.7%
Activity (HCT-116 [4]): Dose-dependent effect
Activity (HCT-116 [6]): inactive
Activity (K562 [7]): inactive
Activity (HCT-116 [9]): 28.8%
Activity (HCT-116 [10]): inactive
Activity (K562 [13]): Dose-dependent effect
Activity (K562 [15]): 3.3%
IC50 (HCT-116 [16]): 2000 nM
Activity (HCT-116 [17]): 31.8%
Ratio IC50 (HOS): >9
Activity (K562 [18]): 2.8%
Activity (K562 [19]): Active
Activity (HCT-116 [20]): Dose-dependent effect
Activity (K562 [21]): 28.7%
Activity (HCT-116 [22]): inactive
Activity (HCT-116 [23]): 4.6%
IC50 (G-361): 2300 nM
IC50 (K562 [24]): 3300 nM
